How the values were obtained:
SH-SY5Y [1] = test: Neuroprotection against H2O2-induced cell death in human SH-SY5Y cells assessed as cell viability at 50 uM preincubated for 3 hrs followed by H2O2 addition measured after 24 hrs by MTT assay relative to control; assay type: functional; conditions: read-out: Activity
In short: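 SH-SY5Y cells grown in DMEM with 10% FBS, 1% L-glutamine and antibiotics, 5×10^3/well. Compound (10 or 50 µM) for 3 h before 250 µM H2O2, then 24 h incubation. MTT read at 570 nm after DMSO solubilization. Viability as blank-corrected % of untreated control; three independent experiments, mean ± SEM.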

PC-12 [2] = test: Neuroprotection against H2O2-induced cell death in rat PC12 cells assessed as cell viability at 0.1 uM preincubated for 3 hrs followed by H2O2 stimulation measured after 2 hrs by MTT assay (reference value: 25.2 to 41.8%); assay type: functional; conditions: read-out: Activity
PC-12 [3] = test: Inhibition of H2O2-induced ROS generation in rat PC12 cells preincubated for 6 hrs followed by H2O2 addition measured after 18 hrs by DCFH-DA staining based fluorimetric method; assay type: functional, cell-based
In short: (§1)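 PC12 cells at 1×10^4/well in RPMI with 10% FBS and penicillin/streptomycin, 24 h at 37 °C, 5% CO2. Test samples (1, 5, 10, 50 µM; ≤0.5% DMSO) for 6 h, PBS wash, then H2O2 150 µM for 18 h. Loaded with 10 µM DCFH-DA for 30 min at 37 °C in the dark, washed twice. DCF fluorescence read at ex 485/em 528 nm as % of untreated control. Three independent experiments, mean ± SEM.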

PC-12 [4] = test: Neuroprotection against H2O2-induced cell death in rat PC12 cells assessed as cell viability at 1 uM preincubated for 3 hrs followed by H2O2 stimulation measured after 2 hrs by MTT assay (reference value: 25.2 to 41.8%); assay type: functional; conditions: read-out: Activity
PC-12 [5] = test: Inhibition of H2O2-induced ROS generation in rat PC12 cells assessed as intracellular ROS level at 1 uM preincubated for 6 hrs followed by H2O2 addition measured after 18 hrs by DCFH-DA staining based fluorimetric method relative to control; assay type: functional; parameters: scale not given: the % may be the effect or the level left; in short: as §1
SH-SY5Y [6] = test: Inhibition of amyloid beta (1 to 42) (unknown origin)-induced cell death in human SH-SY5Y cells assessed as cell viability at 50 uM preincubated for 3 hrs followed by amyloid beta (1 to 42) addition measured after 24 hrs by MTT assay relative to control; assay type: functional; conditions: read-out: Activity
In short: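 SH-SY5Y cells grown in DMEM with 10% FBS, 1% L-glutamine and antibiotics, seeded at 5×10^3/well. Pretreated 3 h with compound (10 or 50 µM), then Aβ1-42 10 µM added for 24 h. MTT, formazan dissolved in DMSO, A570. Viability as blank-corrected % of untreated control; three independent experiments, mean ± SEM.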

[7] = Inhibition of soybean 15-LOX assessed as reduction in conversion of linoleic acid to 13-hydroperoxylinoleic acid by spectrophotometric method; parameters: species or system Glycine max
In short: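 Soybean lipoxygenase type 1-B (final 167 U/mL) with compound (DMSO stock diluted in 0.1 M phosphate buffer pH 8) and linoleic acid (134 mM in ethanol) at room temperature. Formation of 13-hydroperoxylinoleic acid followed spectrophotometrically at 234 nm.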

PC-12 [8] = test: Inhibition of H2O2-induced ROS generation in rat PC12 cells assessed as intracellular ROS level at 5 uM preincubated for 6 hrs followed by H2O2 addition measured after 18 hrs by DCFH-DA staining based fluorimetric method relative to control; assay type: functional; parameters: scale not given: the % may be the effect or the level left; in short: as §1
PC-12 [9] = test: Neuroprotection against H2O2-induced cell death in rat PC12 cells assessed as cell viability at 5 uM preincubated for 3 hrs followed by H2O2 stimulation measured after 2 hrs by MTT assay (reference value: 25.2 to 41.8%); assay type: functional; conditions: read-out: Activity
PC-12 [10] = test: Inhibition of H2O2-induced ROS generation in rat PC12 cells assessed as intracellular ROS level at 50 uM preincubated for 6 hrs followed by H2O2 addition measured after 18 hrs by DCFH-DA staining based fluorimetric method relative to control; assay type: functional; parameters: scale not given: the % may be the effect or the level left; in short: as §1
PC-12 [11] = test: Cytotoxicity against rat PC12 cells assessed as effect on cell viability at 1 to 50 uM by MTT assay; assay type: cell-based; conditions: pc-12, 50 µM
[12] = target: Amyloid-beta precursor protein (Homo sapiens) (UniProt P05067); test: Inhibition of amyloid beta (1 to 42) (unknown origin) self-induced aggregation at 100 uM incubated for 48 hrs by thioflavin-T fluorescence assay relative to control
Acetylcholinesterase = Acetylcholinesterase (Electrophorus electricus, UniProt O42275); test: Inhibition of electric eel AChE using acetylthiocholine iodide as substrate pretreated for 5 mins followed by substrate addition by Ellman's method
PC-12 [13] = test: Neuroprotection against H2O2-induced cell death in rat PC12 cells assessed as cell viability at 20 uM preincubated for 3 hrs followed by H2O2 stimulation measured after 2 hrs by MTT assay (reference value: 25.2 to 41.8%); assay type: functional; conditions: read-out: Activity
PC-12 [14] = test: Neuroprotection against H2O2-induced cell death in rat PC12 cells assessed as cell viability at 50 uM preincubated for 3 hrs followed by H2O2 stimulation measured after 2 hrs by MTT assay (reference value: 25.2 to 41.8%); assay type: functional; conditions: read-out: Activity
PC-12 [15] = test: Neuroprotection against H2O2-induced cell death in rat PC12 cells assessed as cell viability at 10 uM preincubated for 3 hrs followed by H2O2 stimulation measured after 2 hrs by MTT assay (reference value: 25.2 to 41.8%); assay type: functional; conditions: read-out: Activity
PC-12 [16] = test: Inhibition of H2O2-induced ROS generation in rat PC12 cells assessed as intracellular ROS level at 10 uM preincubated for 6 hrs followed by H2O2 addition measured after 18 hrs by DCFH-DA staining based fluorimetric method relative to control; assay type: functional; parameters: scale not given: the % may be the effect or the level left; in short: as §1
Cholinesterase = Cholinesterase (Equus caballus, UniProt P81908); test: Inhibition of equine serum BuChE using butyrylthiocholine iodide as substrate pretreated for 5 mins followed by substrate addition by Ellman's method
In short: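 Ellman assay with horse serum BuChE (5 IU/mL) in 0.1 M phosphate buffer pH 8.0 with DTNB. Compound was preincubated with enzyme 5 min, then butyrylthiocholine iodide was added. Absorbance read at 412 nm. IC50 from a log concentration vs % inhibition curve; triplicate runs.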

PC-12 [17] = test: Neuroprotection against H2O2-induced cell death in rat PC12 cells assessed as increase in cell viability preincubated for 3 hrs followed by H2O2 stimulation measured after 2 hrs by MTT assay; assay type: functional, cell-based
SH-SY5Y [18] = test: Inhibition of amyloid beta (1 to 42) (unknown origin)-induced cell death in human SH-SY5Y cells assessed as cell viability at 100 uM preincubated for 3 hrs followed by amyloid beta (1 to 42) addition measured after 24 hrs by MTT assay relative to control; conditions: read-out: Activity
SH-SY5Y [19] = test: Neuroprotection against H2O2-induced cell death in human SH-SY5Y cells assessed as cell viability at 100 uM preincubated for 3 hrs followed by H2O2 addition measured after 24 hrs by MTT assay relative to control; conditions: read-out: Activity

Chain of Acetylcholinesterase (O42275 whole entry): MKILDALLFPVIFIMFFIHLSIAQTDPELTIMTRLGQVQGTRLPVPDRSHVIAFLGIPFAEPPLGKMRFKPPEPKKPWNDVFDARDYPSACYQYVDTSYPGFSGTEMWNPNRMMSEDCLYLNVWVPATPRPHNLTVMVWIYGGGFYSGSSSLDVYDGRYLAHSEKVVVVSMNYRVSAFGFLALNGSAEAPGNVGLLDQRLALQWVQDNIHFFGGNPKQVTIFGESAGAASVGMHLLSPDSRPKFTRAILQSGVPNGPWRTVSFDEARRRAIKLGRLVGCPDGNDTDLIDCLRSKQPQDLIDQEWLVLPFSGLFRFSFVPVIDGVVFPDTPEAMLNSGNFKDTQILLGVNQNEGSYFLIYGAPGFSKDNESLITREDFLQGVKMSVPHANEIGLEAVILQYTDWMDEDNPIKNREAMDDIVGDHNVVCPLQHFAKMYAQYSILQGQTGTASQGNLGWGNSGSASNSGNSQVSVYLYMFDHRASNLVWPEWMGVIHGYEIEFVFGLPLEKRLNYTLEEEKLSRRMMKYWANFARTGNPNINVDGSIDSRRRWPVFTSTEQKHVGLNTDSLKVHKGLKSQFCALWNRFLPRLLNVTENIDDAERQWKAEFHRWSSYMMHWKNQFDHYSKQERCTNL
Chain of Cholinesterase (P81908 whole entry): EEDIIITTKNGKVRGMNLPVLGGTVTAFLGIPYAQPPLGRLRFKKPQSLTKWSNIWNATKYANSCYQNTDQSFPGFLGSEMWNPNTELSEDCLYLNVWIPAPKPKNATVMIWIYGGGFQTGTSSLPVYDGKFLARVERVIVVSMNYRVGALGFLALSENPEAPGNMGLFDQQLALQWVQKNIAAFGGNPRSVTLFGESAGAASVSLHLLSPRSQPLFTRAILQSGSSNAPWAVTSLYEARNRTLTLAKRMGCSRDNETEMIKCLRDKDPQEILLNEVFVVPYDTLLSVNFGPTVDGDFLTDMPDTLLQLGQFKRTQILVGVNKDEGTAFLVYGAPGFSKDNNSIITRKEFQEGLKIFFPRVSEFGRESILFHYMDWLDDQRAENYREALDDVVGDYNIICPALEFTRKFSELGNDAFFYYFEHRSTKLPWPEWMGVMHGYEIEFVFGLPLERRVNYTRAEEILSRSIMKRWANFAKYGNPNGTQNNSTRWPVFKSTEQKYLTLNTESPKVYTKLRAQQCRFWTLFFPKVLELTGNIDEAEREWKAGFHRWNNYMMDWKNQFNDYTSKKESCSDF
Chain of Amyloid-beta precursor protein (Homo sapiens) (P05067 whole entry): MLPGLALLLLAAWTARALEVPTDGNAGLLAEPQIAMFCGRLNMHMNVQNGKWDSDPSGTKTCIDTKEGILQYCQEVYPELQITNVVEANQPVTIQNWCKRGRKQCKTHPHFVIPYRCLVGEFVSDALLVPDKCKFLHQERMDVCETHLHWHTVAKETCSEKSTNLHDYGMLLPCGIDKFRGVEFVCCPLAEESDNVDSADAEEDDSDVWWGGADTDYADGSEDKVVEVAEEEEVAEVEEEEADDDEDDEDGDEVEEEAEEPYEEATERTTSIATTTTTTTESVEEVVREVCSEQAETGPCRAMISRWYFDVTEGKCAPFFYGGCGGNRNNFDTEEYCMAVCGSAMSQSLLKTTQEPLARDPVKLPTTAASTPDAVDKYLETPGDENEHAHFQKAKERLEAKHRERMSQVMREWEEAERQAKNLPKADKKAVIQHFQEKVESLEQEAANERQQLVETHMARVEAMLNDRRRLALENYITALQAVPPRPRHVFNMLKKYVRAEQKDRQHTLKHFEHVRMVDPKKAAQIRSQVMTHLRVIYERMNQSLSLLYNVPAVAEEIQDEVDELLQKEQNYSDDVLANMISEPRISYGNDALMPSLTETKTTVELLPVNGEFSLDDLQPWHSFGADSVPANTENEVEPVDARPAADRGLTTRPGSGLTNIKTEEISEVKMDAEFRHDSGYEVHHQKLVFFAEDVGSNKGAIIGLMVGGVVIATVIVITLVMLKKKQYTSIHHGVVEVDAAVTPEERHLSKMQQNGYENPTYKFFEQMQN

Structure (SMILES) | viability at 0.1 µM (PC-12 [2]) | viability at 1 µM (PC-12 [4]) | IC50 [7] | viability at 5 µM (PC-12 [9]) | IC50 (Acetylcholinesterase) | viability at 20 µM (PC-12 [13]) | viability at 50 µM (PC-12 [14]) | viability at 10 µM (PC-12 [15]) | IC50 (Cholinesterase) | Activity (PC-12 [17]) | also measured
Cc1cc(=O)oc2cc(OCCCn3cc(CNC(=O)CCCCC4CCSS4)nn3)ccc12 (stereo unspecified) | 44.8% | 54.5% | > 100 µM | 64.6% | 55 µM | 74.3% | 75.4% | 69.4% | > 100 µM | Dose-dependent effect | viability at 50 µM (SH-SY5Y [1]): 55.6%; inhibition (PC-12 [3]): Dose-dependent effect; Activity (PC-12 [5]): 118.8%; viability at 50 µM (SH-SY5Y [6]): 72.9%; Activity (PC-12 [8]): 131.54%; Activity (PC-12 [10]): 49.24%; Activity (PC-12 [11]): Non-Toxic; inhibition [12]: 26.6%; Activity (PC-12 [16]): 122.93%
O=C(O)CCCCC1CCSS1 (stereo not drawn) [LIPOIC ACID, ALPHA] | – | – | – | – | – | – | – | – | – | – | Activity (PC-12 [5]): 138.77%; Activity (PC-12 [8]): 110.65%; Activity (PC-12 [10]): 55.9%; Activity (PC-12 [16]): 105.72%
COc1cc2c(cc1OC)C(=O)C(CC1CCN(Cc3ccccc3)CC1)C2 (stereo unspecified) [DONEPEZIL] | – | – | – | – | – | – | – | – | – | – | viability at 100 µM (SH-SY5Y [18]): 39.9%; viability at 100 µM (SH-SY5Y [19]): 33%
O=C(CCCCC1CCSS1)NCc1cn(CCCOc2ccc3cc(-c4ccc(Cl)c(Cl)c4)c(=O)oc3c2)nn1 (stereo unspecified) | 38.1% | 42.4% | > 100 µM | 44.7% | > 100 µM | 51.2% | 54.8% | 49.6% | 73.5 µM | Dose-dependent effect | –
O=C(CCCCC1CCSS1)NCc1cn(CCCCOc2ccc3cc(-c4ccc(Br)cc4)c(=O)oc3c2)nn1 (stereo unspecified) | 34.2% | 37.4% | > 100 µM | 40.5% | > 100 µM | 45% | 47.6% | 42.6% | > 100 µM | Dose-dependent effect | –
O=C(CCCCC1CCSS1)NCc1cn(CCCCOc2ccc3ccc(=O)oc3c2)nn1 (stereo unspecified) | 40.5% | 45.9% | > 100 µM | 52.8% | 65.5 µM | 69.8% | 75.8% | 65.1% | > 100 µM | Dose-dependent effect | –
O=C(CCCCC1CCSS1)NCc1cn(CCCOc2ccc3ccc(=O)oc3c2)nn1 (stereo unspecified) | 37.8% | 37.2% | > 100 µM | 39.2% | 66.7 µM | 42.2% | 43.5% | 40% | > 100 µM | Dose-dependent effect | –
CO[C@H]1/C=C/O[C@@]2(C)Oc3c(C)c(O)c4c(O)c(c(/C=N/N5CCN(C)CC5)c(O)c4c3C2=O)NC(=O)/C(C)=C\C=C\[C@H](C)[C@H](O)[C@@H](C)[C@@H](O)[C@@H](C)[C@H](OC(C)=O)[C@@H]1C | – | – | – | – | – | – | – | – | – | – | inhibition [12]: 27.5%
